Data taken from ChEMBL document CHEMBL1124441, “Synthesis of congeners and prodrugs. 3. Water-soluble prodrugs of taxol with potent antitumor activity” (1989).

Legend:
Type in all cases: functional, Mus musculus
Details in all cases: route intraperitoneal
B16 [1] = experiment: (§1) Difference in body weight in grams between test and control animals at a dose of 5 mg/kg intraperitoneally
How it was run: (§2)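 B16 melanoma system: 10⁶ tumor cells inoculated ip on day 0. Drug given ip once daily for 9 days (Q01Dx09) starting day 1, dose as mg/kg body weight per injection. Read-out is the body-weight difference in grams, treated minus control animals. Early deaths, taken as toxicity, are scored on day 4.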

B16 [2] = experiment: Antitumor activity in B16 Melanoma system animals is indicated by survivors on day 4 at a dose of 1.2 mg/kg intraperitoneally
How it was run: (§3)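 B16 melanoma, 10^6 cells inoculated ip on day 0. Ip treatment started day 1, schedule Q01Dx09 (one dose daily for 9 days). The score is live animals on day 4 over total animals; early deaths are taken as drug toxicity.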

B16 [3] = experiment: Antitumor activity in B16 Melanoma system animals is indicated by survivors on day 4 at a dose of 10 mg/kg intraperitoneally; parameters: reference not given here; how it was run: as §3
B16 [4] = experiment: Antitumor activity in B16 Melanoma system animals is indicated by survivors on day 4 at a dose of 2.5 mg/kg intraperitoneally; parameters: reference not given here; how it was run: as §3
B16 [5] = experiment: Antitumor activity in B16 Melanoma system animals is indicated by survivors on day 4 at a dose of 20 mg/kg intraperitoneally; parameters: reference not given here; how it was run: as §3
B16 [6] = experiment: (§4) Difference in body weight in grams between test and control animals at a dose of 2.5 mg/kg intraperitoneally; how it was run: as §2
B16 [7] = experiment: (§5) Difference in body weight in grams between test and control animals at a dose of 20 mg/kg intraperitoneally; how it was run: as §2
B16 [8] = experiment: Percent of median lifetime of test animals divided by the median lifetime of control animals at a dose of 20 mg/kg intraperitoneally
How it was run: (§6)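 B16 melanoma inoculated ip (10⁶ cells) on day 0. Daily ip treatment for 9 days (Q01Dx09) begins day 1, dosed per injection in mg/kg. %T/C is the median lifespan of treated animals divided by that of tumored untreated controls, ×100. Cures are animals alive on the last test day. Toxic deaths are assessed on day 4.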

B16 [9] = experiment: Percent of median lifetime of test animals divided by the median lifetime of control animals at a dose of 5 mg/kg intraperitoneally; how it was run: as §6
B16 [10] = experiment: Difference in body weight in grams between test and control animals at a dose of 1.2 mg/kg intraperitoneally
How it was run: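 B16 melanoma, 10^6 cells ip on day 0, then ip dosing from day 1, once daily for 9 days (Q01Dx09). The value is the body-weight difference in grams, treated minus tumored control animals.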

B16 [11] = experiment: (§7) Difference in body weight in grams between test and control animals at a dose of 10 mg/kg intraperitoneally; how it was run: as §2
B16 [12] = experiment: Percent of median lifetime of test animals divided by the median lifetime of control animals at a dose of 2.5 mg/kg intraperitoneally; how it was run: as §6
B16 [13] = experiment: Percent of median lifetime of test animals divided by the median lifetime of control animals at a dose of 1.25 mg/kg intraperitoneally; how it was run: as §6
B16 [14] = experiment: Percent of median lifetime of test animals divided by the median lifetime of control animals at a dose of 10 mg/kg intraperitoneally; how it was run: as §6
B16 [15] = experiment: Antitumor activity in B16 Melanoma system animals is indicated by survivors on day 4 at a dose of 5 mg/kg intraperitoneally; how it was run: as §3
MX1 [16] = experiment: as §7
MX1 [17] = experiment: as §4
MX1 [18] = experiment: as §5
MX1 [19] = experiment: Difference in body weight in grams between test and control animals at a dose of 40 mg/kg intraperitoneally
MX1 [20] = experiment: as §1
B16 [21] = experiment: Difference in body weight in grams between test and control animals at a dose of 44 mg/kg intraperitoneally; how it was run: as §2
B16 [22] = experiment: Difference in body weight in grams between test and control animals at a dose of 5.5 mg/kg intraperitoneally; how it was run: as §2
B16 [23] = experiment: Antitumor activity in B16 Melanoma system animals is indicated by survivors on day 4 at a dose of 11 mg/kg intraperitoneally; how it was run: as §3
B16 [24] = experiment: Antitumor activity in B16 Melanoma system animals is indicated by survivors on day 4 at a dose of 2.75 mg/kg intraperitoneally; how it was run: as §3
B16 [25] = experiment: Antitumor activity in B16 Melanoma system animals is indicated by survivors on day 4 at a dose of 22 mg/kg intraperitoneally; how it was run: as §3
B16 [26] = experiment: Antitumor activity in B16 Melanoma system animals is indicated by survivors on day 4 at a dose of 44 mg/kg intraperitoneally; how it was run: as §3
B16 [27] = experiment: Antitumor activity in B16 Melanoma system animals is indicated by survivors on day 4 at a dose of 5.5 mg/kg intraperitoneally; how it was run: as §3
B16 [28] = experiment: Difference in body weight in grams between test and control animals at a dose of 2.75 mg/kg intraperitoneally; how it was run: as §2
B16 [29] = experiment: Difference in body weight in grams between test and control animals at a dose of 22 mg/kg intraperitoneally; how it was run: as §2
B16 [30] = experiment: Percent of median lifetime of test animals divided by the median lifetime of control animals at a dose of 2.75 mg/kg intraperitoneally; how it was run: as §6
B16 [31] = experiment: Percent of median lifetime of test animals divided by the median lifetime of control animals at a dose of 22 mg/kg intraperitoneally; how it was run: as §6
B16 [32] = experiment: Percent of median lifetime of test animals divided by the median lifetime of control animals at a dose of 44 mg/kg intraperitoneally; how it was run: as §6
B16 [33] = experiment: Percent of median lifetime of test animals divided by the median lifetime of control animals at a dose of 5.5 mg/kg intraperitoneally; how it was run: as §6
B16 [34] = experiment: Difference in body weight in grams between test and control animals at a dose of 11 mg/kg intraperitoneally; how it was run: as §2
B16 [35] = experiment: Percent of median lifetime of test animals divided by the median lifetime of control animals at a dose of 11 mg/kg intraperitoneally; how it was run: as §6

| Compound | Weight difference (B16 [21]) [g] | Activity (B16 [23]) | Activity (B16 [24]) | Activity (B16 [25]) | Activity (B16 [26]) | Activity (B16 [27]) | Weight difference (B16 [29]) [g] | T/C (B16 [30]) [%] | T/C (B16 [31]) [%] | T/C (B16 [32]) [%] | T/C (B16 [33]) [%] | T/C (B16 [35]) [%] | further results |
| --- | --- | --- | --- | --- | --- | --- | --- | --- | --- | --- | --- | --- | --- |
| CC(=O)OC1C(=O)[C@@]2(C)[C@H]([C@H](OC(=O)c3ccccc3)[C@]3(O)CC(OC(=O)C(OC(=O)CCCC(=O)NCCCN(C)C)C(NC(=O)c4ccccc4)c4ccccc4)C(C)=C1C3(C)C)[C@]1(OC(C)=O)CO[C@@H]1C[C@@H]2O.Cl (some centres not stated) | – | – | – | – | – | – | – | – | – | – | – | – | Weight difference (B16 [1]): 0.1 g; Activity (B16 [2]): 10; Activity (B16 [3]): 10; Activity (B16 [4]): 10; Activity (B16 [5]): 10; Weight difference (B16 [6]): -0.1 g; Weight difference (B16 [7]): 0 g; T/C (B16 [8]): 352%; T/C (B16 [9]): 188%; Weight difference (B16 [10]): -0.1 g; Weight difference (B16 [11]): -0.1 g; T/C (B16 [12]): 129%; T/C (B16 [13]): 123%; T/C (B16 [14]): 352%; Survivors on day 4 (B16 [15]): 10; Weight difference (MX1 [16]): -2.2 T-C; Weight difference (MX1 [17]): -0.6 T-C; Weight difference (MX1 [18]): 0.3 T-C; Weight difference (MX1 [19]): -5.9 T-C; Weight difference (MX1 [20]): 0.1 T-C |
| CC(=O)OC1C(=O)[C@]2(C)[C@@H](OC(=O)CCC(=O)O)C[C@H]3OC[C@@]3(OC(C)=O)[C@H]2[C@H](OC(=O)c2ccccc2)[C@]2(O)CC(OC(=O)C(OC(=O)CCC(=O)O)C(NC(=O)c3ccccc3)c3ccccc3)C(C)=C1C2(C)C (some centres not stated) | 0 | 10 | 10 | 10 | 10 | 10 | 0.3 | 109 | 105 | 114 | 113 | 124 | Weight difference (B16 [22]): -0.3 g; Weight difference (B16 [28]): -0.3 g; Weight difference (B16 [34]): 0.1 g |
| CC(=O)OC1C(=O)[C@]2(C)[C@@H](OC(=O)CCC(=O)[O-])C[C@H]3OC[C@@]3(OC(C)=O)[C@H]2[C@H](OC(=O)c2ccccc2)[C@]2(O)CC(OC(=O)C(OC(=O)CCC(=O)[O-])C(NC(=O)c3ccccc3)c3ccccc3)C(C)=C1C2(C)C.[Na+].[Na+] (some centres not stated) | 0 | 10 | 10 | 10 | 10 | 10 | 0 | 120 | 109 | 166 | 114 | 149 | – |
